pIC50: −log10 of the molar value. Calls of active or inactive are those of the source. The calls are words filed in the database; no cut-off is given here.
Tests used:
[1] = Antiinflammatory activity in rat PMNC assessed as inhibition of platelet activating factor-induced beta-glucuronidase release preincubated for 15 mins at 37 degC; format: functional
Procedure, shortened: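 Rat polymorphonuclear leukocytes (2.5 × 10^6 cells/mL) preincubated with sample (diluted from 0.1 M DMSO stock to 10^-3 M) at 37 °C for 15 min. Cytochalasin B added for 5 min, then PAF for 5 min, stopped on ice. Supernatant β-glucuronidase measured with 2.5 mM phenolphthalein glucuronic acid in 0.1 M HOAc, 37 °C, 18 h. NaOH stop, A550; inhibitory ratio versus PAF and control.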

[2] = Antioxidant activity in liver microsomes assessed as inhibition of Fe(2+)-Cys system-induced lipid peroxidation preincubated for 15 mins at 37 degC; format: functional; details: for inhibition: Microsome
Procedure, shortened: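 Sample with liver microsome suspension and 0.2 µM cysteine in 0.1 M PBS pH 7.4, 37 °C, 15 min. Peroxidation started with 50 µM FeSO4 and stopped with 20% TFA. Supernatant heated with 0.67% thiobarbituric acid in boiling water for 10 min, then A532 read. Inhibitory ratio calculated from absorbances.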

Structure (SMILES) | pIC50 [1] | pIC50 [2] | inhibition [2]
COc1cc(/C=C/CO)cc(OC)c1OC(=O)/C=C/c1ccccc1 [NEODIFENGPIN] | < 4.30 |  | inactive
C=CCc1cc(OC)c(O[C@@H](CO)[C@H](O)c2cc(OC)c(O)c(OC)c2)c(OC)c1 | 4.61 | 4.37 | 
C[C@@H]1O[C@@H](OC[C@H]2O[C@@H](Oc3cc4c(cc3O)OCO4)[C@H](O)[C@@H](O)[C@@H]2O)C(O)[C@H](O)[C@H]1O (single isomer, unassigned) | < 4.30 |  | inactive
COc1cc(CCCO)cc2c1O[C@H]([C@]1(O)CC[C@H](OC)[C@@H](O)C1)[C@H]2CO [DIFENGPIOL B] | < 4.30 |  | inactive
COc1cc(CCCO)cc2c1O[C@H](C1=C[C@H](O)[C@H](O)CC1)[C@H]2CO [DIFENGPIOL A] | < 4.30 |  | inactive

Stronger by pIC50 [1], values ahead:

pIC50 [1] | pIC50 [2] | Structure (SMILES) | inhibition [2]
5.79 |  | COc1cc([C@H](O)[C@@H](CO)Oc2c(OC)cc(CCCO)cc2OC)ccc1OC(CO)CO | inactive
5.63 |  | C[C@@H]1C(=O)O[C@H]2[C@H](O)[C@@]34[C@H]5C[C@@H](C(C)(C)C)[C@]36[C@@H](OC(=O)[C@@H]6O)O[C@@]4(C(=O)O5)[C@@]12O [GINKOLIDE B] | 
5.12 |  | COc1cc(O[C@@H]2O[C@H](CO[C@@H]3O[C@@H](C)[C@H](O)[C@@H](O)C3O)[C@@H](O)[C@H](O)[C@H]2O)cc(O)c1OC (single isomer, unassigned) | inactive

From ChEMBL document CHEMBL1157766, “Neolignans and glycosides from the stem bark of Illicium difengpi” (J Nat Prod, 2010)
